Here are results for 25 compounds from ChEMBL document CHEMBL1155872, “Molecular features of the prazosin molecule required for activation of Transport-P” (Bioorg Med Chem, 2008).

Common to all, as to assay type: cell-based
The subject of assay [1] is GT1-1. Description: Activation of [3H]prazosin uptake at transport-P transporter protein in mouse GT1-1 cells at 100 uM relative to control. In a few lines:
(§1)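 GT1-1 GnRH neurones grown in DMEM/Ham's F-12 (1:1) with 10% FBS, plated on poly-D-lysine/laminin-coated wells and used after 2–4 days in culture. Intact cells washed, then incubated 60 min at 37 °C with tracer [³H]prazosin 2 × 10^-10 M plus test compound. Plates iced, washed at 0 °C, solubilised in SDS/NaOH. Radioactivity counted by scintillation and normalised to protein (BCA). Result given as % activation of tracer uptake.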

A short description of assay [2]: Inhibition of prazosin uptake at transport-P transporter protein in mouse GT1-1 cells. In a few lines:
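GT1-1 GnRH neurones were grown on poly-D-lysine/laminin and uptake was run on intact cells after 2–4 days. Incubation was 60 min at 37 °C in DMEM/25 mM Hepes/0.5 mM ascorbate, pH 7.4, with [³H]prazosin 2 × 10^-10 M, unlabelled prazosin 10^-6 M and test compound. Cell-associated radioactivity was normalised to protein. IC50 was taken from concentration–response curves, in triplicate, with each experiment done twice.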

Assay [3] has as its system GT1-1. Nature of the assay: Activation of [3H]prazosin uptake at transport-P transporter protein in mouse GT1-1 cells at 10 uM relative to control. The method in brief:
as §1

The subject of assay [4] is GT1-1. Description: Activation of [3H]prazosin uptake at transport-P transporter protein in mouse GT1-1 cells at 1 uM relative to control. The method in brief:
as §1

Assay [5] relates to GT1-1. Description: Inhibition of prazosin uptake at transport-P transporter protein in mouse GT1-1 cells at 100 uM relative to desipramine.

In the case of `COc1cc2nc(N3CCN(C(=O)c4ccco4)CC3)nc(N3CCOCC3)c2cc1OC`, the Activity with GT1-1 [1], in the assay with GT1-1 [3] and with GT1-1 [4] was 0% in each case. Also, the IC50 in assay [2] was found to be 81 µM. This compound also came in with an inhibition with GT1-1 [5] of 61%.

Take `COc1cc2nc(NCCN3CCCCC3)nc(N)c2cc1OC`: the Activity came to 37% in the assay with GT1-1 [1], 29% in the assay with GT1-1 [3] and 13% in the assay on GT1-1 [4]. In the assay with GT1-1 [5], this compound registered an inhibition of 52%.

With `COc1cc2nc(N3CCN(C(=O)c4ccco4)CC3)nc(Nc3ccccc3)c2cc1OC`, the Activity with GT1-1 [1], with GT1-1 [3] and in the assay with GT1-1 [4] was 0% throughout. The compound also gave an IC50 in assay [2] of 4.5 µM. Moreover, the inhibition with GT1-1 [5] was 80%.

On to `COc1cc2nc(N3CCN(C(=O)c4ccco4)CC3)nc(NC(C)=O)c2cc1OC`, for which the Activity was found to be 206% in the assay with GT1-1 [1], 35% in the assay with GT1-1 [3] and 0% in the assay with GT1-1 [4]. In the assay with GT1-1 [5], this compound returned an inhibition of 0%.

Regarding `Nc1nc(N2CCN(C(=O)c3ccco3)CC2)nc2ccccc12`, the Activity with GT1-1 [1] was 22%; in the assay with GT1-1 [3], 0%; in the assay with GT1-1 [4], 0%. This compound also displayed an inhibition in the assay with GT1-1 [5] of 64%.

As for `COc1cc2nc(N3CCN(C(=O)C4CCCO4)CC3)nc(N)c2cc1OC` (racemic), the Activity in the assay on GT1-1 [1] came to 38%; with GT1-1 [3] it was 0%; with GT1-1 [4], 0%. The inhibition in the assay with GT1-1 [5] was found to be 41%.

On to `COc1cc2nc(N3CCCN(C(=O)c4ccco4)CC3)nc(N)c2cc1OC`, for which the Activity in the assay with GT1-1 [1] stood at 0%; with GT1-1 [3] it was 31%; with GT1-1 [4], 0%. In the assay on GT1-1 [5], this compound displayed an inhibition of 82%.

For `COc1cc2nc(N3CCN(C(=O)c4ccccc4)CC3)nc(N)c2cc1OC`, the Activity in the assay on GT1-1 [1] is 47%; in the assay with GT1-1 [3], 40%; in the assay with GT1-1 [4], 0%. In addition, in the assay on GT1-1 [5], the inhibition amounted to 63%.

`Nc1nc(N2CCN(C(=O)c3ccco3)CC2)nc2cc3c(cc12)OCCO3`: the Activity came to 163% in the assay on GT1-1 [1], 74% in the assay on GT1-1 [3] and 0% with GT1-1 [4]. Also, in the assay with GT1-1 [5], the inhibition came out at 42%.

For the compound `COc1cc2nc(N3CCN(c4ccccc4)CC3)nc(N)c2cc1OC`, the Activity with GT1-1 [1] came out at 0%; in the assay on GT1-1 [3] it was 13%; in the assay with GT1-1 [4], 0%. In assay [2], this compound displayed an IC50 of 5.2 µM. Besides, the inhibition in the assay on GT1-1 [5] was 93%.

Turning to `COc1cc2nc(N3CCN(C(=O)OCc4ccccc4)CC3)nc(N)c2cc1OC`, the Activity in the assay on GT1-1 [1] is 0%; with GT1-1 [3] it was 6%; with GT1-1 [4], 0%. In the assay on GT1-1 [5], this compound came in with an inhibition of 75%.

For `Nc1nc(N2CCN(C(=O)c3ccccc3)CC2)nc2ccccc12`, the Activity in the assay on GT1-1 [1], in the assay with GT1-1 [3] and with GT1-1 [4] was 0% throughout. In addition, in the assay on GT1-1 [5], the inhibition came to 73%.

`c1ccc(OCCCN2CCCC2)cc1` yielded an IC50 in assay [2] of 0.46 µM.

On to `CNc1nc(N2CCN(C(=O)c3ccco3)CC2)nc2cc(OC)c(OC)cc12`, for which the Activity was 229% in the assay with GT1-1 [1], 55% in the assay with GT1-1 [3] and 0% with GT1-1 [4]. Besides, the inhibition in the assay with GT1-1 [5] amounted to 0%.

As to `c1cc2c(cc1OCCCCCN1CCCC1)CCCC2`, the IC50 in assay [2] was 0.19 µM.

For `COc1cc2nc(NCc3ccco3)nc(N)c2cc1OC`, the results for the Activity in the assay on GT1-1 [1], in the assay on GT1-1 [3] and in the assay on GT1-1 [4] were 0%, 43% and 26%, respectively. In the assay with GT1-1 [5], this compound gave an inhibition of 71%.

With `COc1cc2nc(N3CCC(C)CC3)nc(N)c2cc1OC`, the values for the Activity in the assay with GT1-1 [1], in the assay on GT1-1 [3] and in the assay with GT1-1 [4] were 0%, 13% and 0%, respectively. In the assay with GT1-1 [5], the inhibition is 85%.

`COc1cc2nc(N3CCN(C(C)=O)CC3)nc(N)c2cc1OC`: the Activity in the assay with GT1-1 [1] amounted to 61%; with GT1-1 [3], 0%; in the assay on GT1-1 [4] it was 0%. Moreover, the inhibition in the assay with GT1-1 [5] came to 37%.

With `COc1cc2cnc(N3CCN(C(=O)c4ccco4)CC3)nc2cc1OC`, the Activity in the assay on GT1-1 [1], with GT1-1 [3] and in the assay with GT1-1 [4] was 0% each time. In the assay with GT1-1 [5], this compound came in with an inhibition of 5%.

For the compound `COc1cc2nc(N3CCN(C(=O)c4cccs4)CC3)nc(N)c2cc1OC`, the Activity was found to be 161% with GT1-1 [3] and 57% in the assay on GT1-1 [4].

For `CCN(CC)c1nc(N2CCN(C(=O)c3ccco3)CC2)nc2cc(OC)c(OC)cc12`, the Activity in the assay with GT1-1 [1], in the assay with GT1-1 [3] and in the assay with GT1-1 [4] was 0% throughout. For the same compound, 80 µM corresponded to half-maximal inhibition in assay [2] (IC50). In the assay on GT1-1 [5], this compound displayed an inhibition of 55%.

Turning to `COc1cc2nc(N3CCN(C(=O)C(F)(F)F)CC3)nc(N)c2cc1OC`, the Activity with GT1-1 [1] came to 26%; with GT1-1 [3], 0%; in the assay on GT1-1 [4] it was 0%. Also, the inhibition with GT1-1 [5] was determined as 31%.

As for `COc1cc2nc(N3CCN(C(=O)c4ccco4)CC3)nc(O)c2cc1OC`, the Activity with GT1-1 [1], with GT1-1 [3] and with GT1-1 [4] was 0% in each case. The inhibition with GT1-1 [5] worked out at 0%.

Turning to `COc1cc2nc(N3CCN(C(=O)c4ccco4)CC3)nc(NCc3ccccc3)c2cc1OC`, the Activity in the assay with GT1-1 [1], in the assay with GT1-1 [3] and with GT1-1 [4] was 0% throughout. Moreover, the IC50 in assay [2] stood at 5.4 µM. The inhibition with GT1-1 [5] was found to be 69%.

Compound `COc1cc2nc(N3CCN(C(=O)c4ccco4)CC3)nc(N)c2cc1OC` had an Activity in the assay on GT1-1 [4] of 127%.

As usually defined, the IC50 is the concentration at which inhibition is half-maximal. High values mean lower potency, low ones higher potency. In general, inhibition refers to the percentage by which the read-out fell short of the control. A high value points to a strong effect.
